In ChEMBL document CHEMBL4699631, “Antimalarial and anti-inflammatory activities of new chloroquine and primaquine hybrids: Targeting the blockade of malaria parasite transmission” (Bioorg Med Chem, 2020):

Legend:
[1] = Cytotoxicty against mouse J774.A1 cells assessed as cell viability at 100 uM incubated for 24 hrs by resazurin dye based assay (reference value: 100 %); conditions: read-out: Activity
Procedure, shortened: (§1)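 J774A.1 macrophages grown in DMEM with 10% FBS and 0.1% gentamycin, seeded at 1×10^5 cells/well. Exposed to compounds at 0, 12.5, 25, 50 or 100 μM for 24 h. Resazurin (10 μg/ml) added for 3 h, then fluorescence read. Run in triplicate. Viability given as percent of 0.2% DMSO-treated cells.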

Plasmodium gallinaceum [2] = assay: Antimalarial activity against Plasmodium gallinaceum vectored in Aedes fluviatilis infected in chicken assessed as reduction in mosquito infection at 50 mg/kg, po measured immediately by Giemsa staining based microscopic analysis relative to control; type: functional; set-up: scale not given: the % may be the effect or the level left; conditions: time 0 hrs
Procedure, shortened: (§2)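 One-day-old chickens infected intramuscularly with P. gallinaceum-infected erythrocytes; parasitemia and gametocytemia followed by daily Giemsa-stained smears. Chickens with rising parasitemia below 10% fed to starved (12 h) female Ae. fluviatilis (kept 28 °C, 80% humidity) at 0 h (control) and 4 h after dosing (test compound 25–50 mg/kg; PQ 15 mg/kg). Oocyst counts and mosquito infection rates compared with nontreated groups.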

Plasmodium falciparum = assay: Antimalarial activity against Plasmodium falciparum CQR (W2 clone) infected in human erythrocyte assessed as reduction in parasite growth incubated for 48 hrs by SYBR assay; type: functional, organism-based
Procedure, shortened: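 W2 parasites cultured in A+ human erythrocytes in RPMI 1640 with ALBUMAX II, candle jar, 37 °C. Rings synchronized with sorbitol, then exposed to serial dilutions at 0.5% parasitemia and 2% hematocrit for 48 h at 37 °C. Lysis buffer with SYBR Safe, 30 min in the dark, fluorescence read at ex 485 nm. IC50 from sigmoid curve fit against drug-free control.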

Plasmodium gallinaceum [3] = assay: Antimalarial activity against Plasmodium gallinaceum vectored in Aedes fluviatilis infected in chicken assessed as reduction in oocyst number at 50 mg/kg, po measured after 4 hrs by Giemsa staining based microscopic analysis relative to control; type: functional; set-up: scale not given: the % may be the effect or the level left; procedure, shortened: as §2
Plasmodium gallinaceum [4] = assay: Antimalarial activity against Plasmodium gallinaceum vectored in Aedes fluviatilis infected in chicken assessed as reduction in gametocyte stage at 25 mg/kg, po measured immediately by Giemsa staining based microscopic analysis relative to control; type: functional; set-up: scale not given: the % may be the effect or the level left; conditions: time 0 hrs; procedure, shortened: as §2
Plasmodium gallinaceum [5] = assay: Antimalarial activity against Plasmodium gallinaceum vectored in Aedes fluviatilis infected in chicken assessed as reduction in parasite growth at 50 mg/kg, po measured immediately by Giemsa staining based microscopic analysis relative to control; type: functional; set-up: scale not given: the % may be the effect or the level left; conditions: time 0 hrs; procedure, shortened: as §2
Plasmodium gallinaceum [6] = assay: Antimalarial activity against Plasmodium gallinaceum vectored in Aedes fluviatilis infected in chicken assessed as reduction in oocyst number at 25 mg/kg, po measured immediately by Giemsa staining based microscopic analysis; type: functional; conditions: time 0 hrs; procedure, shortened: as §2
[7] = Cytotoxicty against mouse J774.A1 cells assessed as cell viability at 50 uM incubated for 24 hrs by resazurin dye based assay (reference value: 100 %); conditions: read-out: Activity; procedure, shortened: as §1
[8] = Cytotoxicty against mouse J774.A1 cells assessed as cell viability at 25 uM incubated for 24 hrs by resazurin dye based assay (reference value: 100 %); conditions: read-out: Activity; procedure, shortened: as §1
[9] = Cytotoxicity against monkey BGM cells assessed as reduction in cell viability incubated for 24 hrs by neutral red dye based assay; conditions: chlorocebus aethiops, read-out: MDL50
Procedure, shortened: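 BGM monkey kidney cells grown in RPMI 1640 with 10% heat-inactivated fetal serum and gentamicin, 5% CO2, 37 °C. Cells allowed to adhere for 24 h, then exposed to compounds at 1000–1 μg/mL for 24 h. Neutral red uptake for 3 h, formaldehyde/CaCl2 fix, alcohol-acetic acid elution, absorbance at 540 nm. Viability taken as percent of untreated cells after background subtraction. MLD50 derived from this.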

J774.A1 [10] = assay: Inhibition of LPS-induced NO production in mouse J774.A1 cells incubated for 24 hrs by Griess reagent based assay; type: functional, cell-based; conditions: dose microM 0.5-25, time 24.0 hrs
Procedure, shortened: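 Compounds made as 10 mM DMSO stocks and diluted in medium. J774A.1 cells pre-incubated with compounds at 25 μM for screening, or 0.5–25 μM for dose-response, with dexamethasone 1 μM or 0.2% DMSO as controls. Stimulated with LPS 37.5 ng/ml plus IFNγ 25 U/ml for 24 h at 37 °C, 5% CO2. Supernatant nitrite measured by Griess at 540 nm. Triplicate, mean ± SEM.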

Plasmodium gallinaceum [11] = assay: Antimalarial activity against Plasmodium gallinaceum vectored in Aedes fluviatilis infected in chicken assessed as reduction in oocyst number at 50 mg/kg, po measured immediately by Giemsa staining based microscopic analysis; type: functional; conditions: time 0 hrs; procedure, shortened: as §2
Plasmodium gallinaceum [12] = assay: Antimalarial activity against Plasmodium gallinaceum vectored in Aedes fluviatilis infected in chicken assessed as reduction in oocyst number at 25 mg/kg, po measured after 4 hrs by Giemsa staining based microscopic analysis relative to control; type: functional; set-up: scale not given: the % may be the effect or the level left; procedure, shortened: as §2
Plasmodium gallinaceum [13] = assay: Antimalarial activity against Plasmodium gallinaceum vectored in Aedes fluviatilis infected in chicken assessed as reduction in mosquito infection at 50 mg/kg, po measured after 4 hrs by Giemsa staining based microscopic analysis relative to control; type: functional; procedure, shortened: as §2
[14] = Cytotoxicty against mouse J774.A1 cells assessed as cell viability at 12.5 uM incubated for 24 hrs by resazurin dye based assay (reference value: 100 %); conditions: read-out: Activity; procedure, shortened: as §1
Plasmodium gallinaceum [15] = assay: Antimalarial activity against Plasmodium gallinaceum vectored in Aedes fluviatilis infected in chicken assessed as reduction in gametocyte stage at 50 mg/kg, po measured immediately by Giemsa staining based microscopic analysis relative to control; type: functional; set-up: scale not given: the % may be the effect or the level left; conditions: time 0 hrs; procedure, shortened: as §2
Plasmodium gallinaceum [16] = assay: Antimalarial activity against Plasmodium gallinaceum vectored in Aedes fluviatilis infected in chicken assessed as reduction in mosquito infection at 25 mg/kg, po measured after 4 hrs by Giemsa staining based microscopic analysis relative to control; type: functional; procedure, shortened: as §2
J774.A1 [17] = assay: Inhibition of LPS-induced TNFalpha production in mouse J774.A1 cells incubated for 24 hrs by ELISA; type: functional, cell-based; conditions: dose microM 0.5-25, time 24.0 hrs
Procedure, shortened: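 J774A.1 cells seeded at 2×10^6 cells/well. Pretreated with vehicle, dexamethasone 1 μM, or compounds at 0.5–25 μM. Stimulated with LPS 100 ng/ml for 24 h. Supernatants stored at −20 °C, then TNFα measured by sandwich ELISA in pg/mL. Triplicate, mean ± SEM.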

Plasmodium gallinaceum [18] = assay: Antimalarial activity against Plasmodium gallinaceum vectored in Aedes fluviatilis infected in chicken assessed as reduction in parasite growth at 25 mg/kg, po measured immediately by Giemsa staining based microscopic analysis relative to control; type: functional; set-up: scale not given: the % may be the effect or the level left; conditions: time 0 hrs; procedure, shortened: as §2
Plasmodium gallinaceum [19] = assay: Antimalarial activity against Plasmodium gallinaceum vectored in Aedes fluviatilis infected in chicken assessed as reduction in mosquito infection at 25 mg/kg, po measured immediately by Giemsa staining based microscopic analysis relative to control; type: functional; set-up: scale not given: the % may be the effect or the level left; conditions: time 0 hrs; procedure, shortened: as §2
[20] = Selectivity index, ratio of MDL50 for monkey BGM cells to IC50 for Plasmodium falciparum CQR (W2 clone) infected in human Erythrocyte; type: toxicity
Procedure, shortened: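 SI calculated as MLD50 in BGM cells (neutral red, 24 h) divided by IC50 against P. falciparum W2 (SYBR, 48 h).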

Plasmodium gallinaceum [21] = assay: Antimalarial activity against Plasmodium gallinaceum vectored in Aedes fluviatilis infected in chicken assessed as reduction in parasite growth at 15 mg/kg, po measured immediately by Giemsa staining based microscopic analysis relative to control; type: functional; set-up: scale not given: the % may be the effect or the level left; conditions: time 0 hrs; procedure, shortened: as §2
Plasmodium gallinaceum [22] = assay: Antimalarial activity against Plasmodium gallinaceum vectored in Aedes fluviatilis infected in chicken assessed as reduction in oocyst number at 15 mg/kg, po measured after 4 hrs by Giemsa staining based microscopic analysis relative to control; type: functional; set-up: scale not given: the % may be the effect or the level left; procedure, shortened: as §2
Plasmodium gallinaceum [23] = assay: Antimalarial activity against Plasmodium gallinaceum vectored in Aedes fluviatilis infected in chicken assessed as reduction in oocyst number at 15 mg/kg, po measured immediately by Giemsa staining based microscopic analysis; type: functional; conditions: time 0 hrs; procedure, shortened: as §2
Plasmodium gallinaceum [24] = assay: Antimalarial activity against Plasmodium gallinaceum vectored in Aedes fluviatilis infected in chicken assessed as reduction in gametocyte stage at 15 mg/kg, po measured immediately by Giemsa staining based microscopic analysis relative to control; type: functional; set-up: scale not given: the % may be the effect or the level left; conditions: time 0 hrs; procedure, shortened: as §2
Plasmodium gallinaceum [25] = assay: Antimalarial activity against Plasmodium gallinaceum vectored in Aedes fluviatilis infected in chicken assessed as reduction in mosquito infection at 15 mg/kg, po measured after 4 hrs by Giemsa staining based microscopic analysis relative to control; type: functional; procedure, shortened: as §2
Plasmodium gallinaceum [26] = assay: Antimalarial activity against Plasmodium gallinaceum vectored in Aedes fluviatilis infected in chicken assessed as reduction in mosquito infection at 15 mg/kg, po measured immediately by Giemsa staining based microscopic analysis relative to control; type: functional; set-up: scale not given: the % may be the effect or the level left; conditions: time 0 hrs; procedure, shortened: as §2

COc1cc(NC(C)CCCNC(=O)C(F)(F)c2cc(Cl)ccc2NC(C)=O)c2ncccc2c1 (stereo not given)
viability at 24 h, 100 µM [1]: 33.9%
Activity (Plasmodium gallinaceum [2]): 95%
IC50 (Plasmodium falciparum): 8.4 µM
Activity (Plasmodium gallinaceum [3]): 81.3%
Activity (Plasmodium gallinaceum [4]): 41%
Activity (Plasmodium gallinaceum [5]): 10.3%
Activity (Plasmodium gallinaceum [6]): 56
viability at 24 h, 50 µM [7]: 56.2%
viability at 24 h, 25 µM [8]: 96.8%
CC50 at 24 h [9]: 13.6 µM
inhibition (J774.A1 [10]): Dose-dependent effect
Activity (Plasmodium gallinaceum [11]): 166
Activity (Plasmodium gallinaceum [12]): 0%
inhibition in vivo at 50 mg/kg (Plasmodium gallinaceum [13]): 15%
viability at 24 h, 12.5 µM [14]: 100%
Activity (Plasmodium gallinaceum [15]): 42%
inhibition in vivo at 25 mg/kg (Plasmodium gallinaceum [16]): 5%
inhibition (J774.A1 [17]): Dose-dependent effect
Activity (Plasmodium gallinaceum [18]): 4.7%
Activity (Plasmodium gallinaceum [19]): 89%
selectivity ratio [20]: 1.6

COc1cc(NC(C)CCCN)c2ncccc2c1 (stereo not given) [PRIMAQUINE]
IC50 (Plasmodium falciparum): 1.9 µM
Activity (Plasmodium gallinaceum [21]): 7%
Activity (Plasmodium gallinaceum [22]): 100%
Activity (Plasmodium gallinaceum [23]): 41
CC50 at 24 h [9]: 483 µM
Activity (Plasmodium gallinaceum [24]): 45%
inhibition in vivo at 15 mg/kg (Plasmodium gallinaceum [25]): 100%
Activity (Plasmodium gallinaceum [26]): 85%
selectivity ratio [20]: 255
